Data as given in PMC3032084 (Nature chemical biology, 2009).
Entries after “also recorded” stand apart in the source; their conditions may differ.

Tests used:
PTHR = settings: membranes, ref [6]; cited from earlier work
YFP-labeled PTHR = YFP-labeled PTHR (UniProt Q03431); test: FRET or BRET
[1] = biological target: PTHR variant that lacks the N domain and is tagged extracellularly with GFP; test: FRET or BRET
GFP-N-PTHR = test: Live cell confocal co-localization of ligand with GFP-N-PTHR; format: cell-based; settings: TMR-labeled ligand, after washout
Gαs-GFP = test: Live cell confocal co-localization of ligand with Gαs-GFP; format: cell-based; settings: TMR-labeled ligand, after washout
adenylyl cyclases = test: Co-localization of ligand with BODIPY-Fsk labeled adenylyl cyclases; format: cell-based; settings: cells transiently transfected with PTHR
Outline: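 HEK293 cells transiently transfected with PTHR. Cellular adenylyl cyclases labeled with BODIPY-labeled forskolin, which labels all cells. A TMR-labeled test peptide ligand marks only the PTHR-expressing cells. After ligand binding, the distribution of the BODIPY-Fsk signal is compared with the ligand signal (internalized punctae vs diffuse) by live-cell fluorescence imaging.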

PTHR (GFP-N-PTHR) = biological target: T1, PTHR (GFP-N-PTHR) (Homo sapiens, UniProt Q03431); format: binding; settings: for ligand dissociation after washout: GFP fluorescence recovery after rapid removal of ligand; for decrease in GFP emission: saturating concentration (15 μM), hormone binding to receptor
T1 sequence (Q03431 27-593): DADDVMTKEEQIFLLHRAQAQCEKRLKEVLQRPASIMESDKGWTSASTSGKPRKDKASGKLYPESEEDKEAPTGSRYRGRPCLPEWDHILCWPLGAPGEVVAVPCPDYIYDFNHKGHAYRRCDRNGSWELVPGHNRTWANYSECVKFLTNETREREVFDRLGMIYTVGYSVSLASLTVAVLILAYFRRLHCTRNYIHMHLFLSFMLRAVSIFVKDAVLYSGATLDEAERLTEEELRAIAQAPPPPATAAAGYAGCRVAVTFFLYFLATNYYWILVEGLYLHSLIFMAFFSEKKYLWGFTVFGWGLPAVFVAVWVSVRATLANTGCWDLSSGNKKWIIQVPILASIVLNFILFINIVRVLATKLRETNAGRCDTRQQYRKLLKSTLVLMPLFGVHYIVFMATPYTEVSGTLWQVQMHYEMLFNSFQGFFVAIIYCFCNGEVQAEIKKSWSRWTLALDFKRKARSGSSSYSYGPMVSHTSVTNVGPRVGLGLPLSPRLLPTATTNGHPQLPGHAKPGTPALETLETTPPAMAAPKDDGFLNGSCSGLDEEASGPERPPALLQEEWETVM

[2] = biological target: PTHR N-terminally tagged with green fluorescent protein (UniProt Q03431); test: FRET or BRET
[3] = biological target: T2, PTHR co-expressed with DN-Gs (Homo sapiens, UniProt Q03431); test: Ligand dissociation by FRET with co-expressed dominant-negative Gαs; format: binding; settings: co-expression of DN-Gs
T2 sequence (Q03431 27-593): T1 sequence (Q03431 27-593)

Rab5-GFP = test: Co-localization of ligand with Rab5-GFP early endosomes; format: cell-based; settings: Rab5-GFP-transfected cells
Outline: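 Live HEK293 cells transfected with Rab5-GFP were imaged at room temperature 48 h post-transfection by spinning-disc confocal microscopy. Cells were washed with HEPES buffer containing 0.1% BSA. TMR-labelled ligand was added and removed by perfusion. Z-stacks were taken at 0.3-μm steps. Co-localization was scored by Pearson's correlation coefficient.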

Rab7-GFP = test: Co-localization of ligand with Rab7-GFP late endosomes; format: cell-based; settings: even after 30 min of incubation
[4] = tested on: early endosomal antigen 1 (EEA-1); test: Co-localization of ligand with GFP-tagged EEA-1; format: cell-based; settings: data not shown
PTHR (PTHR-CFP/YFP) = biological target: T3, PTHR (PTHR-CFP/YFP) (Homo sapiens, UniProt Q03431); test: PTHR activation/deactivation by intramolecular FRET; format: cell-based; settings: PTHR-CFP/YFP FRET after washout
T3 sequence (Q03431 27-462 limits assumed): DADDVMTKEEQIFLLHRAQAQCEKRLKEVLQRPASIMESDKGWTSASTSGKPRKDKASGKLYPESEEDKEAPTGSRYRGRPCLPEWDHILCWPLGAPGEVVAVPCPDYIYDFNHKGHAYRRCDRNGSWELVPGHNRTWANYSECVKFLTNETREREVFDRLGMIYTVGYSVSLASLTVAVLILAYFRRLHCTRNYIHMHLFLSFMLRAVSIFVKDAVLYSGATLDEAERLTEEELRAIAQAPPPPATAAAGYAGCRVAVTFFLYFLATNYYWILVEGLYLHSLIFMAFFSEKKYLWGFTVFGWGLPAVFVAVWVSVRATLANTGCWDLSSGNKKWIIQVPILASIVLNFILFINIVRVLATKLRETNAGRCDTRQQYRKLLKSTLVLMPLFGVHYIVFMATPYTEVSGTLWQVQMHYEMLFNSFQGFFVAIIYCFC

[5] = tested on: cAMP via PTHR in HEK293 cells; test: cAMP accumulation/degradation by FRET sensor Epac-CFP/YFP; format: cell-based; settings: PTHrP1–36 100 nM, PTH1–34 text 1−10 nM

## ^125I-PTH1–34: radioligand of PTH1–34
PTHR
  stability of radioligand binding with GTPγS: remains mostly stable in the presence of GTPγS

## Gs-CFP (Gαs/Gβ1/Gγ2-CFP) (from UniProt P63092 1-394; P62873 1-340; P59768 1-71) (complex; other documents disagree on this pair)
YFP-labeled PTHR
  tau, PTHR-Gs dissociation (turn off) after washout of PTHrP(1-36): 48.1 s
  tau, PTHR-Gs interaction (switch on) with PTH(1-34): 0.96 s
  tau, PTHR-Gs interaction (switch on) with PTHrP(1-36): 1.58 s

## ^125I-PTHrP1–36: radioligand of PTHrP1–36
PTHR
  stability of radioligand binding with GTPγS: mostly destabilized by GTPγS

## M-PTH(1-14) labelled with tetramethylrhodamine (peptide)
[1]
  tau, dissociation (single step): 15.8 s

## PTHrP1–36-TMR: TMR-labeled PTHrP1–36
GFP-N-PTHR
  co-localization with GFP-N-PTHR: did not co-localize with either GFP-N-PTHR or Gαs-GFP; also recorded: alone is detected as small puntae at internalized sites
Gαs-GFP
  co-localization with Gαs-GFP: did not co-localize with either GFP-N-PTHR or Gαs-GFP; also recorded: only ligand-containing vesicles are observed
Adenylyl cyclases
  BODIPY-Fsk (adenylyl cyclase) distribution/co-localization with ligand: the labeled forskolin remained diffuse
PTHR (GFP-N-PTHR)
  ligand dissociation after washout: complete dissociation of the ligand from the receptor
  decrease in GFP emission: ~ 20%

## PTH(1-34) tagged at Lys13 with tetramethylrhodamine (peptide)
[2]
  koff, fast step (intercept): 0.46 s⁻¹
  tau fast, dissociation (turn off): 1.5 s
  tau slow, association (switch on): 1.15 s

## PTH1–34-TMR: PTH ligand tagged at Lys13 with tetramethylrhodamine
GFP-N-PTHR
  co-localization with GFP-N-PTHR: strong co-localization with both GFP-N-PTHR and Gas-GFP; also recorded: little or no TMR fluorescence from PTH1–34-TMR was detected at the cell surface; also recorded: remained closely associated during receptor internalization
Gαs-GFP
  co-localization with Gαs-GFP: strong co-localization with both GFP-N-PTHR and Gas-GFP; also recorded: persisted over a period of 30 min in endosomes but not at the cell surface
[3]
  effect of DN-Gs on ligand release: no effect
Rab5-GFP
  co-localization with Rab5-labeled endosomes: all of the internalized PTH1–34-TMR co-localized with Rab5-labeled endosomes
Adenylyl cyclases
  BODIPY-Fsk (adenylyl cyclase) distribution/co-localization with ligand: strongly co-localized with the ligand as internalized punctae
Rab7-GFP
  co-localization with Rab7-GFP: No co-localization
PTHR (GFP-N-PTHR)
  ligand dissociation after washout: most of the ligand remaining bound to the receptor after washout
  decrease in GFP emission: ~ 20%
[4]
  co-localization with EEA-1-GFP: also co-localized with the early endosomal antigen 1 (EEA-1)

## PTH1–84: PTH is represented by PTH1–84
PTHR (PTHR-CFP/YFP)
  persistence of active receptor state after ligand removal: stable active state that persisted well after removal of ligand
[5]
  Epac-FRET (cAMP) signal after ligand washout: remained fully stable after washout
